Values after ≈ are worked out from the molar mass of the structure shown.
Key:
[1] = AUC (0 to 4 hrs) in mouse at 50 mg/kg, po; assay type: ADME, organism-based; parameters: time < 4 hr, dose 50 mg/kg, route oral; details: plasma
How it was run: (§1)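 Oral dosing to female mice, three per dose group, at 50 and 200 mg/kg in PEG400/water (70:30). Plasma levels of the parent drug were measured at 0.5, 1 and 4 h.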

Cytochrome P450 2C19 = Cytochrome P450 2C19 (Homo sapiens, UniProt P33261); experiment: Inhibition of human CYP2C19; assay type: ADME
[2] = Cmax in mouse at 50 mg/kg, po; assay type: ADME, organism-based; parameters: dose 50 mg/kg, route oral; details: in vivo; how it was run: as §1
Cytochrome P450 3A4 [3] = biological target: T1, Cytochrome P450 3A4 (Homo sapiens, UniProt P08684); experiment: Inhibition of human CYP3A4 using 7-benzyl-trifluoromethyl coumarin; assay type: ADME
Cytochrome P450 2C9 = Cytochrome P450 2C9 (Homo sapiens, UniProt P11712); experiment: Inhibition of human CYP2C9; assay type: ADME
[4] = Cmax in mouse at 200 mg/kg, po; assay type: ADME, organism-based; parameters: dose 200 mg/kg, route oral; details: in vivo; how it was run: as §1
Cytochrome P450 2D6 = Cytochrome P450 2D6 (Homo sapiens, UniProt P10635); experiment: Inhibition of human CYP2D6; assay type: ADME
Cytochrome P450 1A2 = biological target: T2, Cytochrome P450 1A2 (Homo sapiens, UniProt P05177); experiment: Inhibition of human CYP1A2; assay type: ADME
T2 sequence (P05177 whole entry): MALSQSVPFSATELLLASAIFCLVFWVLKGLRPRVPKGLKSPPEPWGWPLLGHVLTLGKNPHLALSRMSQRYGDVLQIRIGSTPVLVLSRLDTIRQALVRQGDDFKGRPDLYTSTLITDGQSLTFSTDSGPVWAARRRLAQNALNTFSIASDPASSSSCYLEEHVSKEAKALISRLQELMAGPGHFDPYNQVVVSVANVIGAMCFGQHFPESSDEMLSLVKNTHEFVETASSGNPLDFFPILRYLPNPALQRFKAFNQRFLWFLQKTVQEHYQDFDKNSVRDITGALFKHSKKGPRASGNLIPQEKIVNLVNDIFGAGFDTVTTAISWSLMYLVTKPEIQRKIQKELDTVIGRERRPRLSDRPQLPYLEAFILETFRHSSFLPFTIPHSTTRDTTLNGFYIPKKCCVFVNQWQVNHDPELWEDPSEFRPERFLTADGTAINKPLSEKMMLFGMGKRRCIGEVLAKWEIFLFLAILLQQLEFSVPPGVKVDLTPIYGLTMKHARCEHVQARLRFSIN

Mus musculus = experiment: Ratio of AUC (0 to 4 hrs) in mouse plasma at 200 mg/kg, po to AUC (0 to 4 hrs) in mouse plasma at 50 mg/kg, po; assay type: ADME, organism-based; details: in vivo; how it was run: as §1
Cytochrome P450 3A4 [5] = biological target: T1, Cytochrome P450 3A4; experiment: Inhibition of human CYP3A4 using 7-benzyloxyresorufin; assay type: ADME
[6] = AUC (0 to 4 hrs) in mouse at 200 mg/kg, po; assay type: ADME, organism-based; parameters: time < 4 hr, dose 200 mg/kg, route oral; details: plasma; how it was run: as §1
L2987 [7] = experiment: Antitumor activity against human L2987 cells xenografted po dosed athymic mouse after 14 days; assay type: functional, organism-based
How it was run: (§2)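 L2987 non-small cell lung tumors were grown as xenografts in athymic mice. Once tumors were established at 80–100 mm³, animals were dosed orally once daily for 14 consecutive days. Tumor growth was followed through dosing, and activity was expressed as percent tumor growth inhibition (%TGI).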

[8] = Aqueous solubility at pH 5.8; assay type: physicochemical
L2987 [9] = experiment: Antitumor activity against human L2987 cells xenografted athymic mouse at 107 mg/kg/day, po after 14 days; assay type: functional; details: L2987, 336 h, read-out: TGI; how it was run: as §2
L2987 [10] = experiment: Antitumor activity against human L2987 cells xenografted athymic mouse at 80 mg/kg/day, po after 14 days; assay type: functional; details: L2987, 336 h, read-out: TGI; how it was run: as §2
[11] = Aqueous solubility at pH 6.5; assay type: physicochemical

T1 sequence (P08684 whole entry): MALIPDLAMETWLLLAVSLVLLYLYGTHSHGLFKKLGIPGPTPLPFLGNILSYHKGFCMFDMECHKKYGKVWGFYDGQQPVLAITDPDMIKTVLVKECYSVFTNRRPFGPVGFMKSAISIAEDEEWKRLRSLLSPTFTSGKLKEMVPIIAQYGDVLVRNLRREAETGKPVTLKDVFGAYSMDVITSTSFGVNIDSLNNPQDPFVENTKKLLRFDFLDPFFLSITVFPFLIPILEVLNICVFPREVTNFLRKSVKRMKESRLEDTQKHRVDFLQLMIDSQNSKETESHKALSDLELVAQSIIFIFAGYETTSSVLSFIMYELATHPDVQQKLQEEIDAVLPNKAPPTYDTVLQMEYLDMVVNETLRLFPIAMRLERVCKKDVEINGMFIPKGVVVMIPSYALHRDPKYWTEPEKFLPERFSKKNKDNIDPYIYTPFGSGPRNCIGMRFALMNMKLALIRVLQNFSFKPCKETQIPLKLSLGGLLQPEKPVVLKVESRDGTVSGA
Sequence of Cytochrome P450 2C19 (P33261 whole entry): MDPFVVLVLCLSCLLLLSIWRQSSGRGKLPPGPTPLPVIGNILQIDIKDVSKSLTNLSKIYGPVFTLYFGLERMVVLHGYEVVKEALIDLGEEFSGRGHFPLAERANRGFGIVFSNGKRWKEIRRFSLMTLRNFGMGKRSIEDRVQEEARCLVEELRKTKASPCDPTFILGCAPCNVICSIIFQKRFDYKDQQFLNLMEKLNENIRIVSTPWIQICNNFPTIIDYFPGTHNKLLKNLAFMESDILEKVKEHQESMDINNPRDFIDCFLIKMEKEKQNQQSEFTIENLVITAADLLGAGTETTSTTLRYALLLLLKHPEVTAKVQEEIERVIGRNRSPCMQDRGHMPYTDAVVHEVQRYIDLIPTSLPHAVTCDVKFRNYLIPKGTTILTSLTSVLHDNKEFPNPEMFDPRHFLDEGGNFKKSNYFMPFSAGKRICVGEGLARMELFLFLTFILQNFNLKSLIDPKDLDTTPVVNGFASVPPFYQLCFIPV
Sequence of Cytochrome P450 2D6 (P10635 whole entry): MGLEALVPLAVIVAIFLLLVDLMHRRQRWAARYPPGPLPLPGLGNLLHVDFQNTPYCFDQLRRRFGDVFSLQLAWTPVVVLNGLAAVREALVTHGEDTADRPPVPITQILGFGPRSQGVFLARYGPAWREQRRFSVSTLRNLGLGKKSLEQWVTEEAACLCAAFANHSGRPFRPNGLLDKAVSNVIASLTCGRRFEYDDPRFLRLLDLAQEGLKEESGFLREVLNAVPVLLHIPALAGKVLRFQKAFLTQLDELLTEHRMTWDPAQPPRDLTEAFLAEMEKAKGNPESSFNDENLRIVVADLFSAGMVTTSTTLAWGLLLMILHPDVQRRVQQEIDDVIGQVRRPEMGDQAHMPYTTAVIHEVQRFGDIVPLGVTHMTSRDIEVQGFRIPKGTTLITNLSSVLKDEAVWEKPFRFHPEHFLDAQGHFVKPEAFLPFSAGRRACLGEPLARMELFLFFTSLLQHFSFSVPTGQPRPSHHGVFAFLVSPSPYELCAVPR
Sequence of Cytochrome P450 2C9 (P11712 whole entry): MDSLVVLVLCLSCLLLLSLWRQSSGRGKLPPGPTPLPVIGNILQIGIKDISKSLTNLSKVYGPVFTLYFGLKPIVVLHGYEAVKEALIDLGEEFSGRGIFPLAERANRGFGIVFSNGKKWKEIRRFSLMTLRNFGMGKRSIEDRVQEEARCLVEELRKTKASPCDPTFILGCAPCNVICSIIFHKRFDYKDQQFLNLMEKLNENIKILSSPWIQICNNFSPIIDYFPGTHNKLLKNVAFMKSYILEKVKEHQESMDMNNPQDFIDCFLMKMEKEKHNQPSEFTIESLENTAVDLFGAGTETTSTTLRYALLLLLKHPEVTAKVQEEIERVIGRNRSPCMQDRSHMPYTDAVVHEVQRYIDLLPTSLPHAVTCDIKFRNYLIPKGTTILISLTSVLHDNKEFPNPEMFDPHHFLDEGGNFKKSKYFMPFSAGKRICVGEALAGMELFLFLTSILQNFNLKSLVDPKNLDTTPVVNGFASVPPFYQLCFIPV

AUC(0-t) at 4 h [1]	IC50 (Cytochrome P450 2C19)	Cmax [2]	IC50 (Cytochrome P450 2C9)	Cmax [4]	IC50 (Cytochrome P450 2D6)	IC50 (Cytochrome P450 1A2)	Ratio (Mus musculus)	AUC(0-t) at 4 h [6]	solubility [8]	solubility [11]	SMILES	IC50 (Cytochrome P450 3A4 [3])	IC50 (Cytochrome P450 3A4 [5])	Activity (L2987 [7])	inhibition in vivo at 107 mg/kg/day (L2987 [9])	inhibition in vivo at 80 mg/kg/day (L2987 [10])
46 µM·h	–	15 µM	–	66 µM	–	–	4.6	213 µM·h	–	–	Cc1cc2c(F)c(Oc3ncnn4cc(OC[C@@H](C)OC(=O)C(C)(C)N)c(C)c34)ccc2[nH]1	–	–	–	–	–
113 µM·h	1800 nM	31 µM	2700 nM	152 µM	24000 nM	34000 nM	4	451 µM·h	–	–	Cc1cc2c(F)c(Oc3ncnn4cc(OC[C@@H](C)OC(=O)C(N)CC(C)C)c(C)c34)ccc2[nH]1 (single isomer, unassigned)	95 nM	370 nM	–	–	–
69 µM·h	2100 nM	21 µM	9700 nM	78 µM	24000 nM	> 40000 nM	–	276 µM·h	73 mg/mL (≈ 165 mM)	–	Cc1cc2c(F)c(Oc3ncnn4cc(OC[C@@H](C)OC(=O)C(C)N)c(C)c34)ccc2[nH]1 (single isomer, unassigned; 8)	–	–	Dose-dependent effect	97%	85%
45 µM·h	> 40000 nM	12 µM	> 40000 nM	14 µM	> 40000 nM	> 40000 nM	–	52 µM·h	–	< 0.001 mg/mL	Cc1cc2c(F)c(Oc3ncnn4cc(OC[C@@H](C)O)c(C)c34)ccc2[nH]1 [BRIVANIB]	–	–	–	–	–

SMILES	AUC(0-t) at 4 h [1]	IC50 (Cytochrome P450 2C19)	Cmax [2]	IC50 (Cytochrome P450 2C9)	Cmax [4]	IC50 (Cytochrome P450 2D6)	IC50 (Cytochrome P450 1A2)	Ratio (Mus musculus)	AUC(0-t) at 4 h [6]	solubility [8]	solubility [11]	IC50 (Cytochrome P450 3A4 [3])	IC50 (Cytochrome P450 3A4 [5])	Activity (L2987 [7])	inhibition in vivo at 107 mg/kg/day (L2987 [9])	inhibition in vivo at 80 mg/kg/day (L2987 [10])
Cc1cc2c(F)c(Oc3ncnn4cc(OC[C@@H](C)OC(=O)CN)c(C)c34)ccc2[nH]1	69 µM·h	160 nM	21 µM	63 nM	126 µM	12000 nM	3700 nM	4.4	303 µM·h	–	–	160 nM	310 nM	–	–	–
